Data as given in ChEMBL document CHEMBL3352043, “Discovery of small-molecule inhibitors selectively targeting the DNA-binding domain of the human androgen receptor” (J Med Chem, 2014).
Where a chain is given by its changes, count along the chain named. Active and inactive are the calls of the source. The rule behind the calls is not given here.

Experiments:
Androgen receptor = target: T1, Androgen receptor (Homo sapiens, UniProt P10275); assay: Inhibition of androgen receptor in human LNCaP cells assessed as inhibition of prostate-specific antigen secretion into media after 3 days; assay type: cell-based
T1 sequence (P10275 whole entry): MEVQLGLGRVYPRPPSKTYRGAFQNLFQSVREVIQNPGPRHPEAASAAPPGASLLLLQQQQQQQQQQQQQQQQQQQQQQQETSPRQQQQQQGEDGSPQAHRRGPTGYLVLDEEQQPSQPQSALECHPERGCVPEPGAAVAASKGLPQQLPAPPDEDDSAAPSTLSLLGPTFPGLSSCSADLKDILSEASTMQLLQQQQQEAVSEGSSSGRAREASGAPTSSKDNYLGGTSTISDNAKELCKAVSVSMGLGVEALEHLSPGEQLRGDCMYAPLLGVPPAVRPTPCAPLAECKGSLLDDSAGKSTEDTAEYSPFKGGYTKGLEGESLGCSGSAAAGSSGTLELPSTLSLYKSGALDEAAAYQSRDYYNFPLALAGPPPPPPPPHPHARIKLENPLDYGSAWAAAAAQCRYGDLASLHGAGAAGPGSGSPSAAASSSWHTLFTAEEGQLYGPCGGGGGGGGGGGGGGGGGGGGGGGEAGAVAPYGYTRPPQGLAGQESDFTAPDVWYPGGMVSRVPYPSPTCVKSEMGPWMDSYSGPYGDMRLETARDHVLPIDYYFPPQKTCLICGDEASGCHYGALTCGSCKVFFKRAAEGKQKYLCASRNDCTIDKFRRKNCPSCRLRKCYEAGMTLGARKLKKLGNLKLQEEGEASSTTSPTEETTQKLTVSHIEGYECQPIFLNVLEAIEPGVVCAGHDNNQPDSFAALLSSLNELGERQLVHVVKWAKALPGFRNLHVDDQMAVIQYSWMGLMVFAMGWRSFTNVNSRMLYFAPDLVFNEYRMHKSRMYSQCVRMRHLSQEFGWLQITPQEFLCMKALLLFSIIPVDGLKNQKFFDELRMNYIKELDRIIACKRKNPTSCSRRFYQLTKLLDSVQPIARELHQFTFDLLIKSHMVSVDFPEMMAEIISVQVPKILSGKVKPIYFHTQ

[1] = tested on: T2, Androgen receptor (Homo sapiens), P10275 [Q592D]; assay: Inhibition of human androgen receptor Q592D mutant expressed in human PC3 cells assessed as inhibition of transcription activity after 24 hrs by luciferase reporter gene assay; assay type: cell-based; details: PC-3
T2 sequence (whole entry): T1 sequence (P10275 whole entry) with Q592D
How it was run: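 PC3 cells were starved 5 days in RPMI 1640 with 5% charcoal-stripped serum and seeded at 5000 cells/well. After 24 h they were cotransfected with AR-V7 or hAR mutant plasmid plus 50 ng ARR3tk-luciferase. At 48 h post-transfection, compounds were added for 24 h with 0.1 nM R1881. Luminescence was read from passive-lysis-buffer lysates; mutant tests used 10 μM.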

[2] = target: T3, Androgen receptor (Homo sapiens) (UniProt P10275); assay: Displacement of androgen from androgen receptor (unknown origin) by Polarscreen competitor green assay
T3 sequence (whole entry): T1 sequence (P10275 whole entry)

[3] = target: T4, Estrogen receptor (Homo sapiens) (UniProt P03372); assay: Inhibition of ERalpha (unknown origin) transcriptional activity at […]
T4 sequence (whole entry): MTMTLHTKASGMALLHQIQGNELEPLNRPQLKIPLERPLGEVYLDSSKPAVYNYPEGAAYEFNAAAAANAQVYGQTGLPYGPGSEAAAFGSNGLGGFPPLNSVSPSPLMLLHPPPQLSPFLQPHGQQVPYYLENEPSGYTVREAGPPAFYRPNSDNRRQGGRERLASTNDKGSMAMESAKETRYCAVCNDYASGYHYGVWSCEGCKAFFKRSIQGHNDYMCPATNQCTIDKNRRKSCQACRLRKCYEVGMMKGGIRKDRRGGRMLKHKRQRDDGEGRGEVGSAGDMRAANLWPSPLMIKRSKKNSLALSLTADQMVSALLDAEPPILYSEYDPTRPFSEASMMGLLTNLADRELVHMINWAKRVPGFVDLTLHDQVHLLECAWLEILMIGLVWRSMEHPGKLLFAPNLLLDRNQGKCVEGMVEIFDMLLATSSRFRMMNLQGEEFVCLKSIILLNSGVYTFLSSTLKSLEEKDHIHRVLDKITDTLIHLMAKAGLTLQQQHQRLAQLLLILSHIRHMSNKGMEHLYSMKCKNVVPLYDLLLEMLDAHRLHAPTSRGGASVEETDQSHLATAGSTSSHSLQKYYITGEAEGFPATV
How it was run: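 MCF-7 cells stably carrying an ERE-luciferase reporter were stimulated with 1 nM estradiol and treated with compound. Luciferase luminescence was read from passive-lysis-buffer lysates.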

IC50 (Androgen receptor) [nM] | inhibition [1] | inhibition [2] | inhibition [3] | Activity [2] | Compound
170 | inactive | inactive | inactive | – | Brc1ncn(-c2csc(N3CCOCC3)n2)c1Br
280 | inactive | – | inactive | inactive | c1ccc(-c2csc(N3CCOCC3)n2)cc1
